Measured values from different studies.
Compare with care: the assays were run in different laboratories.
Target: Protein kinase C delta type (PRKCD, Homo sapiens, UniProt Q05655)

test	setting	measurement	result	Compound
enzyme activity, inhibitor	1 µM	activity vs control	104%	CC(C)c1ccc(NC(=O)c2cccs2)c(-c2nc3ccccc3[nH]c2=O)c1
cell-free assay, competition with immobilised ligand	0.1 µM	remaining binding	88%	Nc1c(C(=O)NCc2ccc(C(=O)NCCCC3CCCCC3)cc2)cnn1-c1ccccc1
enzyme activity, inhibitor	0.1 µM	activity vs control	108%	Cc1cc(NC(=O)c2cccc3cc(-c4cccc5[nH]nc(N)c45)ccc23)ccc1F
enzyme activity, inhibitor	0.75 µM	remaining activity	68%	CCCOc1ccc(OC)c(F)c1C(=O)c1ccc(C(=O)N[C@@H]2CNC[C@H]2NC(=O)c2ccc3[nH]ncc3c2)cc1
cell-free assay, competition with immobilised ligand	0.1 µM	remaining binding	100%	COCCOc1nc(-c2ccc(Cl)nc2)nc2c1CN(C(=O)c1ncn3ccccc13)CC2
enzyme activity, inhibitor, radiometric	1 µM	remaining activity	100%	CC(C)(C)c1nc2c(s1)c1nc(N)ncc1c1ccc(NS(=O)(=O)c3c(F)cccc3F)c(F)c12
cell-free assay, competition with immobilised ligand	1 µM	remaining binding	100%	c1ccc(N2CCN(Cc3nc4ccccc4[nH]3)CC2)nc1
cell-free assay	0.5 µM	remaining signal	96%	Oc1cccc(-c2nc(N3CCOCC3)c3oc4ncccc4c3n2)c1
enzyme activity, inhibitor	5 µM	remaining activity	112%	O=C(Nc1cnn(-c2csc(C(=O)NC3COC3)c2)c1)Nc1ccccc1Cl
enzyme activity, inhibitor	10 µM	remaining activity	85%	CCN(CC)c1ccc(C2=NNC(=O)CC2C)cc1[N+](=O)[O-] (stereo not shown)
cell-free assay, competition with immobilised ligand	1 µM	remaining binding	100%	CC(=O)C1=C(C)N(c2cccc(C(F)(F)F)c2)C(=O)N[C@@H]1c1ccc(C#N)nc1
enzyme activity, inhibitor, radiometric	2 µM	inhibition	81.1%	Cn1cncc1C1=CN(c2ncnc3[nH]cnc23)CCS1
enzyme activity	0.5 µM	remaining activity	106%	Cc1ccc(Nc2nccc(N(C)c3ccc4c(C)n(C)nc4c3)n2)cc1S(N)(=O)=O
cell-free assay, competition with immobilised ligand	1 µM	remaining binding	76%	CS(=O)(=O)NCC[C@H](NC(=O)c1cncc2c1cnn2-c1ccc(F)cc1)c1ccnc(S(C)(=O)=O)c1
enzyme activity, inhibitor, radiometric	1 µM	remaining activity	59%	Cc1cnc(NC2CCOCC2)nc1-n1cnc(C(=O)NC(CN)c2cc(F)cc(Cl)c2)c1 (stereo not shown)
enzyme activity, inhibitor	1 µM	inhibition	23%	COc1cc2ncnc(Nc3ccc(Oc4ccccc4)c(C)c3C)c2cc1OC
cell-free assay, competition with immobilised ligand	1 µM	remaining binding	100%	FC(F)(F)c1ccc2c(c1)nc(-c1cccnc1)n2C1CC1
enzyme activity, inhibitor	10 µM	inhibition	-6%	CNC(=O)c1cc(Oc2ccc(NC(=O)Nc3ccc(Cl)c(C(F)(F)F)c3)cc2)ccn1
enzyme activity, inhibitor, TR-FRET	10 µM	inhibition	82.5%	C[C@@H](N)[C@H]1CC[C@H](C(=O)Nc2ccncc2)CC1
cell-free assay	0.5 µM	remaining signal	41.9%	Cn1c2ccccc2c2c3c(c4c5ccccc5n(CCC#N)c4c21)CNC3=O
enzyme activity, inhibitor	0.1 µM	inhibition	24.6%	CC/C(=N\NC(=O)NCc1cccc(O)c1)c1ccc(O)c(C)c1O
cell-free assay, competition with immobilised ligand	1 µM	remaining binding	100%	CCC(=O)N[C@H]1CC[C@@H](C(=O)N(C)c2ccc(-c3nc4ccccc4o3)cc2)C1
enzyme activity, inhibitor, radiometric	50 nM	inhibition	29%	Cn1cnc(Br)c1C1=CN(c2ncnc3[nH]cnc23)CCS1
cell-free assay, competition with immobilised ligand	1 µM	remaining binding	100%	O=C(O)[C@H]1[C@H](Cn2nnc3ccccc3c2=O)CC[C@@H]1C(=O)c1ccc(OCCC2CCOCC2)cc1
cell-free assay	20 µM	remaining signal	14%	Nc1ncnc2occ(-c3ccc(NC(=O)Nc4cc(C(F)(F)F)ccc4F)cc3)c12
